KCNQ1 block – inhibitors of human KCNQ1 channel, primary screen, cell-based, thallium flux, high-throughput; Potassium voltage-gated channel subfamily KQT member 1 (Homo sapiens), P51787; CHO-K1 KCNQ1, FluxOR thallium flux fluorescence; active compounds read high; B-score at 10 µM; hit rate 1.3% among 310,000;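 active means compounds whose thallium flux B-score, printed positive for inhibition, exceeds three library SD while starting fluorescence stays within three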;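 further: channel opened by potassium depolarization with thallium stimulus after 20 min compound exposure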
KCNK9 block – KCNK9 potassium channel inhibitors, primary screen, HEK293 cells, thallium flux. Potassium channel subfamily K member 9 (Homo sapiens), Q9NPC2. FluxOR thallium flux fluorescence; active compounds read low. B-score at 10 µM. hit rate 1.2% among 310,000;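 active means ratio B-score over 3 SD below the library mean, with starting fluorescence within 5 SD of its mean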;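 further: negative B-score means less thallium flux so channel inhibition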
Target sequence (Q9NPC2 whole entry, looked up): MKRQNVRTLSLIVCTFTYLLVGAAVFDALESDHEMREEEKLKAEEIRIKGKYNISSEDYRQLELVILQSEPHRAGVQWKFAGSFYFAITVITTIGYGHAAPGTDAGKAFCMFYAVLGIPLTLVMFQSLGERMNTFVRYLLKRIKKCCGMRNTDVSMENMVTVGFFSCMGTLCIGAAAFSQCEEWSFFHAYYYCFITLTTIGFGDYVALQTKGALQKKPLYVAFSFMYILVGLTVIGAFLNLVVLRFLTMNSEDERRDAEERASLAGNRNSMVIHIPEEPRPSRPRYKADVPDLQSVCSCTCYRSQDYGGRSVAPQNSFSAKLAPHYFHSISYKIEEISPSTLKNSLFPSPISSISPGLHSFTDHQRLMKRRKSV
KCNQ1 act – potentiators or activators of KCNQ1 channel, primary screen, cell-based, thallium flux, high-throughput | B-score at 10 µM | CHO-K1 KCNQ1, thallium flux FluxOR fluorescence; active compounds read high | AID 2648, 2010 | Potassium voltage-gated channel subfamily KQT member 1 (Homo sapiens), P51787 | hit rate 0.35% among 310,000;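 active means fluorescence ratio B-score, a plate-corrected score, at least three library SD, with initial intensity B-score within 5 SD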
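assay system = KCNQ1-transfected CHO-K1 cells | medium = assay buffer with matched DMSO | probe or stimulus = depolarizing K+/Tl+ stimulus, K2SO4 and Tl2SO4 each 12.5 mM in 5x stock | dosing = single dose | incubation = dye 90 min, compound 20 min, room temperature | detection = kinetic FluxOR fluorescence, 10 s baseline plus 110 s post-stimulus | evaluation = ratio B score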
hERG rescue – hERG rescue from dofetilide block, primary screen, cell-based, CHO-hERG, FluxOR thallium flux, dofetilide IC70; Voltage-gated inwardly rectifying potassium channel KCNH2 (Homo sapiens), Q12809; dofetilide IC70 present; activation (rescue from dofetilide block), less the hit threshold, % at 10 µM; hit rate 0.51% among 310,000;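 active means activation above the mean of controls blocked by dofetilide plus 5 SD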;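 further: thallium influx through hERG after potassium depolarization seen as dye fluorescence rise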
KCNK3 block – human KCNK3 channel inhibitors, primary screen, CHO cells, FluxOR thallium flux, B-score | hit rate 0.84% among 340,000 | B-score at 10 µM | FluxOR fluorescence; active compounds read low;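 active means B-score under library mean minus 4 SD, starting fluorescence ratio at most library mean plus 5 SD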;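 further: more negative B-score means stronger inhibition of thallium flux through KCNK3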
Kir21 inh – inhibitors of mouse Kir2.1 inward-rectifier potassium channel; hit rate 0.85% among 310,000; HEK293-Kir2.1, FluxOR thallium flux fluorescence; active compounds read low; B-score at 10 µM;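 active means fluorescence ratio B-score at or below minus 3 SD of library scores, with starting-brightness B-score within 2 SD, cut at about -4.2 in these data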;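 further: channel flux triggered by added potassium and thallium sulfate stimulus; B-score of peak minus minimum fluorescence over baseline after thallium stimulus; more negative B-score means stronger Kir2.1 block with less thallium influx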
* marks the source's active call; other numbers are inactive results; i = inactive; · = no result given. Shown are actives, neighbours in structure and some others; about 3.7% of the full set was active somewhere.

SMILES	KCNQ1 block	KCNK9 block	KCNQ1 act	hERG rescue	KCNK3 block	Kir21 inh
O=c1c(-c2cccc([N+](=O)[O-])c2)[n+]([O-])c2ccccc2n1O	i	i	i	-9.5	i	0.43
CCOC(=O)C(CSCC(=O)c1ccc(Cl)cc1)NC(=O)OC(C)(C)C (stereo unspecified)	i	i	i	-8.0	i	-5.67*
CCCN(Cc1ccccc1)C(=S)Nc1ccc(SC(F)F)cc1	6*	i	i	-10.4	i	0.03
COc1ccc(C(=O)Nc2sc(C)c(-c3ccccc3)c2C#N)cc1OC	6*	i	i	-4.9	-10.6*	-0.34
CC(=O)c1c(C)[nH]c(C(=O)Nc2cccc(S(=O)(=O)N3CCCC3)c2)c1C	·	·	·	·	i	·
C=CCOc1ccc(C2OC34CCCCC3C(C#N)(C#N)C2(C#N)C(=N)O4)cc1 (stereo unspecified)	i	i	i	5.6*	i	0.05
COc1cccc(NC(=S)N(CCCN2CCOCC2)C(C)c2cc3cccc(OC)c3o2)c1 (stereo unspecified)	i	i	i	-8.6	i	1.38
C=CCOc1ccc(CN(C)CC(O)COc2cccc3ccccc23)cc1 (stereo unspecified)	i	i	i	-17.8	i	-4.64*
COc1ccc(N(C(=O)c2cccnc2)S(=O)(=O)c2cc(OC)ccc2OC)cc1	i	i	i	-5.6	i	-0.08
Cc1ccc(CN(C)C(=O)c2cccc(S(=O)(=O)N3CCc4ccccc4C3)c2)o1	·	·	·	·	i	·
COc1ccc(Cl)cc1NC(=O)COC(=O)CCc1cc(OC)c(OC)c(OC)c1	i	i	i	-5.7	i	-4.94*
CC12CCC(=O)N1C(C(=O)NNC(=O)c1ccccc1)CS2 (stereo unspecified)	i	i	i	-6.5	i	-1.65
Cc1ccc(/C=N/NC(=O)CC2N=C(Cc3ccccc3)NNC2=O)cc1 (stereo unspecified)	i	i	i	5.2*	i	1.68
COc1ccc([N+](=O)[O-])cc1NC(=S)NC(NC(=O)C(c1ccccc1)c1ccccc1)C(Cl)(Cl)Cl (stereo unspecified)	14*	i	i	-10.9	i	-0.18
O=C(N/N=C/c1cccnc1)c1ccccc1OCc1ccc(Cl)cc1	i	-6.87*	i	-4.5	·	0.18
COc1ccccc1CNC(=O)CN1CCN(c2ccc(C(C)=O)cc2)CC1	i	i	i	-8.4	i	0.12
COc1cccc(CC(=O)Nc2ccccc2N2CCCC2)c1	i	i	i	-6.3	i	-6.74*
CC(C)c1nc2sc3c(=O)[nH]c(=S)[nH]c3c2c2c1CCCC2	i	i	i	-15.1	i	0.65
CCCN1C(=O)SC(CC(=O)Nc2cccc3ccccc23)C1=O (stereo unspecified)	i	i	i	-2.9	i	1.97
COc1ccc(NC(=O)CN2CCN(C3c4ccccc4-c4ccccc43)CC2)cc1	i	i	8*	-15.0	i	0.01
CC(=O)c1ccc(N(C(=O)c2csnn2)C(C(=O)NC2CCCC2)c2ccccc2)cc1 (stereo unspecified)	i	i	i	-6.9	i	-0.71
OCCN1CCN(CC#CCC(c2ccccc2)c2ccccc2)CC1	i	i	i	-3.7	i	-5.67*
CCCN1C(=O)SC(CC(=O)Nc2ccccc2)C1=O (stereo unspecified)	i	i	i	8.6*	i	-2.33
COc1ccccc1COC(=O)c1cccc(S(=O)(=O)N2CCCC2)c1	·	·	·	·	-9.56*	·
Fc1ccccc1-c1nc(-c2ccc(Cl)cc2)no1	i	i	i	-10.2	i	-1.6
SMILES	KCNQ1 block	KCNK9 block	KCNQ1 act	hERG rescue	KCNK3 block	Kir21 inh
Cc1cccc2cc3c(N)c(C(=O)Nc4ccc(N5CCOCC5)cc4)sc3nc12	i	i	i	-0.8	-11.3*	-2.9
CCOc1ccc(C(=O)C(CCC(CN(C)C)C(=O)c2ccc(OCC)cc2)CN(C)C)cc1 (stereo unspecified)	i	i	8*	-13.6	i	-0.67
C/C(=N\NC(=O)c1ccncc1)c1cccc(NC(=O)c2ccc(Cl)s2)c1	i	i	i	-21.0	i	0.11
CC1CC(C)CN(C(=O)c2cccc(S(=O)(=O)Nc3cc(C(F)(F)F)ccc3Cl)c2)C1 (stereo unspecified)	7*	i	i	-13.4	i	-1.21
Cc1onc(-c2ccccc2)c1C(=O)NNC(=S)NC(=O)c1ccc(Cl)cc1Cl	i	i	20*	-4.5	i	-0.41
Cc1cc(Nc2cccc(C(=O)O)c2)n2ncnc2n1	i	i	i	-9.0	i	0.2
OCCN1CCN(CC#CCn2c3ccccc3c3ccccc32)CC1	i	i	i	-6.6	i	-4.07
O=C(Nc1cnn(C23CC4CC(CC(C4)C2)C3)c1)c1cnn2c(C(F)(F)F)cc(-c3ccco3)nc12	11*	i	i	-26.4	i	-0.25
OC(CN1CCN(c2ccccc2Cl)CC1)c1ccccc1 (stereo unspecified)	i	i	i	-4.4	i	-0.04
Cc1oc(-c2ccc(Cl)cc2)nc1CN1CCC(C(=O)NCCCN2CCOCC2)CC1	i	i	i	-6.5	i	-4.57*
CCC(Cc1ccccc1)NC(=O)CCc1ccccc1 (stereo unspecified)	i	i	i	-6.1	i	-5.08*
O=C1C=C(c2cc3ccccc3o2)C[C@@H](c2ccc(F)cc2)C1	·	·	·	·	i	·
CCCCOc1ccc(C(=O)N/N=C/c2ccc(OCCN3CCCCC3)c(OC)c2)cc1	6*	i	i	-14.8	i	-3.08
COc1cccc(C(=O)NCCS(=O)(=O)NCCCc2ccccc2)c1	i	i	i	-10.8	i	-3.21
O=C(NC(=S)NNC(=O)c1ccc(Cl)cc1Cl)c1cccnc1	i	i	i	-8.6	i	0.01
CCCCn1c(N)c(N(CCC(C)C)C(=O)c2oc3ccc(OCC)cc3c2C)c(=O)[nH]c1=O	i	i	i	-14.8	i	0.61
Cc1onc(-c2ccccc2Cl)c1C(=O)Nc1nnc(-c2ccc(Br)cc2)s1	8*	i	i	-11.1	i	-0.28
